For one experiment, the system named is patient 1 tumor CR cells. In words: Drug sensitivity assay. Format: cell-based, Human. To be noted: for Sensitivity of tumor-derived CR cells compared with benign CR cells: patient 1, IC50 comparison, 72 hour, P < .05 where significant. In a few lines:
(§1)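 Tumor CR cells came from radical prostatectomy tissue (>70% tumor) by protease dissociation and the conditional reprogramming method, alongside matched benign CR cells. 3000 cells per well were seeded in conditioned medium, in triplicate. After 24 h, medium containing test compound was added. […] Values are mean ± SD of three separate experiments in triplicate.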

For the next experiment, the system named is patient 2 tumor CR cells. In words: Drug sensitivity assay. Format: cell-based, Human. The following applies: for Sensitivity of tumor-derived CR cells compared with normal CR cells: patient 2, IC50 comparison, 72 hour, P < .01 where significant. An outline of the steps: as §1
Experiment [1] deals with metastatic CRPC. To be noted: phase I trials; cited from earlier work.
A further experiment deals with tumor CR cells. Format: cell-based, Human. To be noted: shared by patients 1 and 2; FDR 0.05; FC 1.5. An outline of the steps:
(§2)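 Tumor and normal CR cells from each patient were grown in conditioned medium and given test compound (28 nM for patient 1, 6.5 nM for patient 2) or DMSO, then profiled by RNA-seq. Treated-vs-DMSO DEGs were called at FDR < 0.05 and FC 1.5. Induced and inhibited gene sets were compared across both patients' cells by Venn diagram (Venny).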

A further experiment has as its system normal CR cells. Format: cell-based, Human. The following applies: shared by patients 1 and 2; FDR 0.05; FC 1.5. An outline of the steps: as §2
In experiment [2] the test system is metastatic CRPC. To be noted: phase II trial, CFZ in combination with other drugs; cited from earlier work.

`CC(C)C[C@H](NC(=O)[C@H](Cc1ccccc1)NC(=O)c1cnccn1)B(O)O` [BTZ, bortezomib]: in the experiment on patient 1 tumor CR cells, the “Sensitivity of tumor-derived CR cells compared with benign CR cells” value (“Sensitivity … compared with benign CR cells” below) is on record as “more sensitive”. Also, the “Sensitivity of tumor-derived CR cells compared with normal CR cells” value (“Sensitivity … compared with normal CR cells” for short) with patient 2 tumor CR cells was “significant responses”. For the same molecule, in the experiment on metastatic CRPC [1], the “patients showing stable PSA” value was 25% and the “patients with more than 50% decline in PSA” value is listed as 4%.

With `CC(C)C[C@H](NC(=O)[C@H](CCc1ccccc1)NC(=O)CN1CCOCC1)C(=O)N[C@@H](Cc1ccccc1)C(=O)N[C@@H](CC(C)C)C(=O)[C@@]1(C)CO1` [CFZ, carfilzomib], half-maximal inhibition with patient 1 tumor CR cells (Homo sapiens, 72 h) (IC50) was put at 28 nM. Moreover, in the experiment with patient 1 tumor CR cells, the “Sensitivity … compared with benign CR cells” value is listed as “more sensitive”. Moreover, in the experiment with patient 2 tumor CR cells (Homo sapiens, 72 h), the IC50 (as a rule, the point on the concentration scale where inhibition reaches its midpoint) came to 6.5 nM. Also, the “Sensitivity … compared with normal CR cells” value with patient 2 tumor CR cells is recorded as “significant responses”. Besides, in the experiment with tumor CR cells, the “common genes exclusively induced in the tumor CR cells” value was 23 and the “genes inhibited that were shared in the tumor CR cells” value was 45. Moreover, the “shared genes inhibited in the normal CR cells” value in the experiment with normal CR cells turned out to be 56. In the experiment on metastatic CRPC [2], the “patients with a decline in PSA” value was 3.5%.

Take `N[C@@H](CCC(=O)N[C@@H](CS)C(=O)NCC(=O)O)C(=O)O` [GSH, glutathione]: the “Sensitivity … compared with benign CR cells” value in the experiment on patient 1 tumor CR cells is recorded as “No significant differential responses”. Besides, in the experiment with patient 2 tumor CR cells, the “Sensitivity … compared with normal CR cells” value was “No significant differential responses”.

As for `S=C=NCCc1ccccc1` [PTC, phenethyl isothiocyanate], the “Sensitivity … compared with normal CR cells” value in the experiment with patient 2 tumor CR cells is “no differences in sensitivity”.

On to `Nc1nccc(-c2c(-c3ccc(F)cc3)ncn2C2CCNCC2)n1` [SB220025], for which the “Sensitivity … compared with benign CR cells” value with patient 1 tumor CR cells is “No significant differential responses”. The “Sensitivity … compared with normal CR cells” value in the experiment with patient 2 tumor CR cells is given as “No significant differential responses”.

Regarding `C[S+]([O-])CCCCN=C=S` (stereo not shown) [SFN, sulforaphane], the “Sensitivity … compared with benign CR cells” value in the experiment on patient 1 tumor CR cells was “more sensitive”. Also, the “Sensitivity … compared with normal CR cells” value in the experiment on patient 2 tumor CR cells is “no differences in sensitivity”.

These data come from PMC7540414 (The Prostate, 2020).
